Screening data as filed in PubChem BioAssay.
Calb FLC: C. albicans growth inhibition with fluconazole, primary screen, CaCi-2 strain, Alamar Blue fluorescence; growth inhibition, % (concentration not given with the values); AID 1979, 2009; hit rate 0.57% among 300,000; C. albicans CaCi-2 (fluconazole-resistant clinical isolate) + fluconazole, 48 h;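 active = growth inhibition above about 58% in most replicates, limit read from the data, passing the limit was not always enough; inconclusive = exactly half the replicates above a set limit; inactive = most replicates below a set limit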;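 also: all wells also contain fluconazole at 8 µg/ml as a sub-toxic cotreatment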
T cruzi repl: inhibitors of intracellular T. cruzi growth, primary screen, luminescence, NIH3T3 host cells | T. cruzi beta-gal in NIH3T3, 90 h | inhibition, % (concentration not given with the values) | hit rate 1.4% among 300,000;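 active = mean inhibition across valid replicates above about 55%, limit read from the data; inconclusive = mean below that limit but half or more replicates reach it; inactive = mean below it, under half of replicates reach it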;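 also: signal also drops with host cell toxicity which is not excluded here; higher percent means less beta-gal luminescence so fewer parasites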
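Incubation – ≥90 h infection period, 3 h prior cell attachment · System – NIH/3T3 fibroblasts plus reporter T. cruzi · Doses – compound pinned at 50 nL/well, DMSO · Read-out basis – percent inhibition of parasite-derived β-gal signal · Signal – luminescent β-galactosidase signal after 60 min lysis · Also added – 5000 T. cruzi trypomastigotes/well · Medium – Low-serum DMEM with 2% FBS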
NALP1 yeast inh: NALP1 inflammasome inhibitors in reconstituted yeast, colorimetric, S. cerevisiae, triplicate retest; S. cerevisiae NALP1/ASC/caspase-1 growth, X-gal OD620, 72 h; inhibition, % at 10 µM; hit rate 0.61% among 280,000; in the data active = inhibition mostly above about 24%, no sharp cut-off; inactive = mostly below about 32%
NALP3 yeast inh: NALP3 inflammasome inhibitors in reconstituted yeast, primary screen, luminescence, uHTS | Yeast reconstituted NLRP3/ASC/caspase-1, beta-gal luminescence, 24 h | AID 2825, 2010 | inhibition, % at 10 µM | hit rate 0.39% among 330,000;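 active = inhibition of 50% or more; inactive = inhibition below 50%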
Lmaj promast: Leishmania major promastigote growth inhibition, primary screen; Leishmania major promastigotes, resazurin fluorescence viability; hit rate 9% among 200,000; AID 1063, 2008; inhibition, % at 10 µM; in the data active = inhibition above about 50%;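 also: promastigotes grown with compound for 44 hours at 28 °C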
PolyA inhibitor: polyadenylation inhibitors in yeast reporter cells, primary screen, luminescence, S. cerevisiae | S. cerevisiae SKY197-pL101 polyadenylation reporter, beta-gal luminescence; efflux-impaired pdr1/pdr3 knockout yeast; score 100 = 6 SD above DMSO | activity score, % at 12 µM | hit rate 0.02% among 300,000;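 active = lowest replicate activity score at least 50, where 100 means six control SD above control mean; inconclusive = lowest score under 50 but half or more replicates reach 50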;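 also: yeast exposed to compound for 9 h at 30 °C; higher score means more reporter readthrough which indicates perturbed polyadenylation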
Of the large screens only hits and unclear results are named; the others gave an inactive call. Only a selection was taken, and hits are over-represented in it overall.

Cc1ccc(-c2noc(CSc3nnnn3C3CCCCC3)n2)cc1	none
CC1N(C)c2cc(NC(=O)c3cccs3)c(P(=O)(Nc3ccc([N+](=O)[O-])cc3)N3CCOCC3)cc2C1(C)C (stereo not given)	T cruzi repl 63.8, Lmaj promast 59.0
CCc1c(C)nc2cc(-c3ccc(OC)c(OC)c3)nn2c1NCC1CC1	Lmaj promast 101
CCOC(=O)C1=C(CSc2nc(C)ccc2C#N)OC(N)=C(C#N)C1c1cccc(OC)c1OC (stereo not given)	none
N#CC(C#N)=Cc1cc2ccccc2nc1N1CCCCC1	Lmaj promast 82
Cc1ccc(C(=O)CC(=O)COc2ccc(Cl)cc2)cc1	Calb FLC 113.7, Lmaj promast 66.3
Cc1oc(-c2cccs2)nc1CN1CCN(CC(C)C)C(CCO)C1 (stereo not given)	none
COC(=O)CSc1nc2cc(OC)ccc2cc1C#N	none
O=C(CN1CCCCCCC1)N/N=C/c1ccc(F)cc1F	Lmaj promast 61
Cc1cccc2sc(NC(=O)C3c4ccccc4Oc4ccccc43)nc12	Lmaj promast 81
O=C(COC(=O)c1cccc(S(=O)(=O)N2CCN(c3ccccc3)CC2)c1)NCC1CCCO1 (stereo not given)	none (no result: NALP1 yeast inh, Lmaj promast)
O=C(NC1CCCC1)c1sc(=S)n2c1[nH]c(=O)c1ccccc12	none
CCOc1ccccc1NC(=O)C(CC(C)C)NC(=O)C1CCC(C)CC1 (stereo not given)	NALP1 yeast inh 43
Cc1ccc(-c2[nH]ncc2CN2CCN(C(=O)c3cccs3)CC2)cc1C	none (no result: Lmaj promast)
CCC(=O)N1CCN(c2ccccc2NC(=S)NC(=O)c2cccc([N+](=O)[O-])c2)CC1	Lmaj promast 61
COc1ccc(Nc2nc(N3CCCC3)nc3ccccc23)c(OC)c1	T cruzi repl 65, Lmaj promast 100
C=CCN=c1scc(-c2ccc3c(c2)NC(=O)CO3)n1/N=C(\C)c1ccccn1	Lmaj promast 57 (no result: Calb FLC, T cruzi repl, NALP3 yeast inh, PolyA inhibitor)
CCN(CC)CCN1CCn2c3c(c4cc(C)ccc42)CCCC31 (stereo not given)	Lmaj promast 100
CCOC(=O)c1cc(-c2ccccc2)sc1NC(=O)CN1C(=O)NC(CC)(c2ccc(F)cc2)C1=O (stereo not given)	T cruzi repl 60
CCN1CCN(C(=O)CS(=O)(=O)Cc2nc(-c3cccc(OC)c3)oc2C)CC1	none (no result: Lmaj promast)
Cc1cc(C)c(S(=O)(=O)c2cccc(Cl)c2)c(Cl)n1	none
COc1cc(NC(=O)Nc2cccc(Cl)c2)c(OC)cc1NC(=O)CN1CCCCC1	Lmaj promast 51 (no result: Calb FLC)
CCOCCCNCc1cccc(OC)c1	Lmaj promast 82
N#Cc1cc(NC2CCCC2)c([N+](=O)[O-])cc1C#N	Lmaj promast 61
Cc1ccc(CN2CCSc3ccc(C(=O)NC4CCN(Cc5ccccc5)CC4)cc32)cc1	T cruzi repl 57, Lmaj promast 90
COc1ccc(OC)c(/C(O)=C/C(=O)C(=O)Nc2ccccc2OC)c1	Lmaj promast 96
Cc1ccc(S(C)(=O)=O)cc1C(=O)Nc1ccc(S(=O)(=O)Nc2nccs2)cc1	none (no result: Calb FLC, T cruzi repl, NALP1 yeast inh, Lmaj promast, PolyA inhibitor)
CC(=O)OC[C@H]1O[C@H](C/C=N/OC[C@@H](O)[C@H]2O[C@@H]3OC(C)(C)O[C@@H]3[C@H]2O)C=C[C@@H]1OC(C)=O	none
CCOC(=O)C1=C(CSc2nc3ccccc3s2)NC(=O)NC1c1ccc(OC)cc1 (stereo not given)	Lmaj promast 62
CS(=O)(=O)N1CCN(c2ccccc2NC(=O)c2ccc([N+](=O)[O-])o2)CC1	Lmaj promast 100
Cc1cccc(N2CCN(C(=O)CCCn3c(=S)[nH]c4cc5c(cc4c3=O)OCO5)CC2)c1C	T cruzi repl 57, Lmaj promast 64
Cc1cccc(CCNC(=O)c2cc(S(=O)(=O)N3CCCC3)cn2C)c1	none (no result: Lmaj promast)
COC(=O)c1[nH]c2ccc(Br)cc2c1NC(=O)C(C)N1CCN(C2CCCCC2)CC1 (stereo not given)	Lmaj promast 100.4 (no result: Calb FLC)
CN1C(=O)/C(=C/c2cn(CC(=O)N3CCCCC3)c3ccccc23)NC1=S	Calb FLC 111.7 (no result: T cruzi repl, Lmaj promast, PolyA inhibitor)
Cc1ccc(NC(=O)CSc2nc(N)c3c4c(sc3n2)CSC(C)(C)C4)cc1	Lmaj promast 88, PolyA inhibitor inconclusive
Cc1ccc(C(C)C)c(OCc2nn(CC(=O)c3ccc(OC(F)F)cc3)c3[n+]2CCCCC3)c1	Calb FLC 89.6, T cruzi repl inconclusive, Lmaj promast 99.1
O=C(Nc1nnc(-c2ccco2)o1)c1cccc(Cl)c1	Calb FLC 87
CCn1c(-c2cc(-c3ccc(C)c(C)c3)nc3ccccc23)n[nH]c1=S	none
COC(=O)c1cccc(Nc2nc3ccccc3nc2C)c1	none
CCOC(=O)C(=O)/C(C#N)=C/Nc1ccc(F)cc1	none
CCOc1ccc(-c2cc(NC(=O)Cn3ncc4c3-c3ccccc3OC4)on2)cc1OCC	NALP1 yeast inh 44
CC(Nc1nc(-c2ccccc2)nc2ccccc12)c1ccccc1 (stereo not given)	Lmaj promast 98
COCCn1c(C)cc(C(=O)CSc2nnc3scc(-c4ccc(Cl)cc4)n23)c1C	none (no result: Calb FLC, T cruzi repl, NALP1 yeast inh, NALP3 yeast inh, PolyA inhibitor)
COc1ccc(CN2CCCC(C(=O)c3ccc(SC)cc3)C2)cc1Cn1cccn1 (stereo not given)	Lmaj promast 90.4
Cc1cc2ccccn2c1C(=O)c1cc([N+](=O)[O-])cc([N+](=O)[O-])c1	T cruzi repl 65, Lmaj promast 100
O=C(NCc1ccccc1)c1cccc(NS(=O)(=O)c2cccc3cccnc23)c1	Lmaj promast 54
COc1cc2c(cc1OC)CN(C(=O)c1cccc(S(=O)(=O)N(C)C)c1)CC2	none (no result: Lmaj promast)
CCOC(=O)c1cc(-c2ccccc2)n(CC2CC(c3ccc(OC)cc3)=NO2)n1 (stereo not given)	none (no result: Lmaj promast)
C/C(=N\NC(=O)CCCNc1ccc(C)cc1)c1ccccn1	Lmaj promast 98
COc1cc(N/N=C/c2ccc(N(C)C)cc2)ncn1	none
C=CCN1C(=O)/C(=C/c2ccc(OC(C)=O)c(OCC)c2[N+](=O)[O-])SC1=S	Lmaj promast 91.4 (no result: NALP3 yeast inh)
COc1cc(/C=C2\SC(=S)N(Nc3ccccc3)C2=O)ccc1O	none
COc1ccc(Cn2c(C3CC3)nc3ccc(NC(C)=O)cc3c2=O)cc1	none
CCOc1cc(N2CCOCC2)c(OCC)cc1NC(=O)CN1CCC(Cc2ccccc2)CC1	T cruzi repl 62
CC(C)CNC(=O)NC(=O)COC(=O)c1cccc(NS(=O)(=O)c2ccc(F)c(F)c2)c1	none (no result: NALP1 yeast inh)
CC(C)OC(=O)c1sc2nc(-c3ccccc3)ccc2c1N	none
COc1ccc2cc(CN(Cc3ccco3)C(c3nnnn3C3CCCCC3)C(C)C)c(=O)[nH]c2c1 (stereo not given)	Lmaj promast 98
Cn1c(=O)c(C(=O)CCl)c(N)n(Cc2ccccc2)c1=O	none
O=[N+]([O-])c1cccc(-c2nc3ccc([N+](=O)[O-])cc3[nH]2)c1	none
Oc1ccc(/C=N/Nc2nc(-c3cccnc3)nc3ccccc23)c(O)c1	Calb FLC inconclusive (no result: Lmaj promast)
